High-throughput results: PubChem, Johns Hopkins Ion Channel Center
In the library only some 3.5% were active in any assay of this set; here they are far more common.
RGS4 inh: human RGS4 inhibition. 310,000 tested, 0.45% active. HEK293 M3R/RGS4 inducible, Fluo-4 calcium flux; active compounds read high; triggered by carbachol at its EC20. AID 463165. B-score at 10 µM;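 active means B-score, a plate-corrected calcium signal, over three deviations above library mean, with baseline fluorescence within five deviations of library mean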;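 further: RGS4 expression induced by doxycycline in cells with stable M3 receptor; B-score is computed from the integrated fluorescence ratio over baseline after carbachol; higher B-score means a larger calcium signal and so more RGS4 inhibition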
Target sequence (P49798 whole entry, looked up): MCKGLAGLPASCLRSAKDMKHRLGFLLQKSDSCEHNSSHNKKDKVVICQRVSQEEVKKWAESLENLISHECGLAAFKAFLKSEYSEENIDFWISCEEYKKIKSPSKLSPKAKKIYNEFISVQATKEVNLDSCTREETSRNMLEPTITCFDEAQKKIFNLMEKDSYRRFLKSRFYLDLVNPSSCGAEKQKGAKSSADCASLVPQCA
MrgX1 antagonist: human MrgX1 receptor antagonism, primary screen; Q96LB2; MRGX1-HEK293 calcium flux, Fluo-4, BAM8-22 antagonism; active compounds read low; B-score at 10 µM; 310,000 tested, 1.3% active; AID 588676;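 active means calcium-response B-score plate-corrected more than 3 library SD below zero, starting fluorescence within 5 deviations, no agonist response on first addition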;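 further: peak minus trough fluorescence over baseline after final BAM8-22 challenge near maximal dose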
Target sequence (Q96LB2 whole entry, looked up): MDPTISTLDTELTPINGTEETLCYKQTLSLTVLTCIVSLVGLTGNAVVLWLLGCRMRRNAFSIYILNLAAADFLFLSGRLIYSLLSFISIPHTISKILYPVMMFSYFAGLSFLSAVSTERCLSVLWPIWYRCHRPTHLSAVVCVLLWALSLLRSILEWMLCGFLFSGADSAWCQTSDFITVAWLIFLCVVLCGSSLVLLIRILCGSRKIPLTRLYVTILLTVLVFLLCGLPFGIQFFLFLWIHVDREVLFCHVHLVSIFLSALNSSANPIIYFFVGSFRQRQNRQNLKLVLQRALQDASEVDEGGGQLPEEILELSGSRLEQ
RGS4 act: potentiators or activators of RGS4. B-score at 10 µM. HEK293 M3R/inducible RGS4, carbachol calcium flux Fluo4; active compounds read low. 310,000 tested, 0.92% active;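 active means B-score of the integrated calcium signal more than 4 SD below the library mean, with starting fluorescence not abnormally high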;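 further: negative B-score means reduced calcium response which marks RGS4 activation or potentiation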
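Test system: HEK293 cells with stable M3R and inducible RGS4; also added: carbachol at ECmax as muscarinic agonist stimulus; schedule: dye loading 30 min 37 °C, buffer rest 30 min RT; technique: kinetic calcium fluorescence imaging with Fluo4-AM dye, 2 µM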
MrgX1 ag: agonists of human MrgX1 receptor; Q96LB2; 310,000 tested, 0.44% active; MrgX1-HEK293 cells, Fluo-4 calcium fluorescence, agonist mode; active compounds read high; B-score at 10 µM;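 active means calcium response B-score plate-corrected fluorescence ratio at least 3 library SD, with starting fluorescence B-score inside 5 SD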
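Assay system: stable human MrgX1 HEK293 cell line. Quantity: 15,000 cells per well. Schedule: cells plated overnight, dye loaded 0.5 h 37 °C, 0.5 h room temperature. Detection: Fluo-4 NW calcium-flux fluorescence, kinetic read. Read-out basis: peak-minus-minimum fluorescence over baseline, converted to B scores. Control set: positive and negative control wells on each plate.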
MrgX1 PAM: human MrgX1 positive allosteric modulation, primary screen | AID 588675 | B-score at 10 µM | MrgX1-HEK293, Fluo-4 calcium flux, FDSS; active compounds read high | 310,000 tested, 0.63% active;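 active means plate-corrected calcium response at least 3 library SD above typical, normal starting fluorescence, not activating the receptor alone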;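 further: compound read alongside a low EC10 to EC30 dose of BAM8-22 agonist; peak minus trough fluorescence over baseline measured at the second addition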
RGS4 block valid: validation of RGS4 inhibitors; shares compounds with RGS4 inh; AID 492999; HEK293 M3R/RGS4, carbachol calcium Fluo-4 fluorescence; carbachol added at its EC20; 0 = buffer wells, 100 = carbachol control; 1,700 tested, 65% active; calcium response, % at 10 µM;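 active means duplicate-averaged calcium response above the buffer-only control mean plus 5 SD of those controls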;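 further: integrated fluorescence ratio F max minus min over baseline F0; higher response in RGS4-induced cells means RGS4 inhibition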
RGS4 uninduced: non-induced cell nonspecific activity of RGS4 inhibitors; HEK293 M3R non-induced, carbachol calcium Fluo-4; submaximal (EC20) carbachol stimulus; buffer wells 0%, carbachol control wells 100%; 1,900 tested, 20% active; activity (percent), % at 10 µM; AID 493000; shares compounds with RGS4 inh; call rule not given here;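 further: RGS4 induction absent so cells express M3R without RGS4; higher means more calcium signal and flags a non-specific hit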
M3R basal Ca ctr: signal in non-induced cells without carbachol, RGS4 inhibitor counter-screen. shares compounds with RGS4 inh. HEK293 M3R/RGS4 non-induced, Fluo-4 calcium, no carbachol; normalised: buffer wells 0%, carbachol wells 100%. calcium response (agonist-mode artifact), % at 10 µM. 1,900 tested, 22% active;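 active means duplicate-averaged calcium rise in uninduced cells above buffer wells' mean plus 5 SD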
MrgX1 ag reconf: human MrgX1 agonism, re-confirmation screen; activation, % at 10 µM; AID 602412; shares compounds with MrgX1 ag; MrgX1-HEK293, Fluo-4 calcium fluorescence, FDSS; 600 tested, 78% active;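 active means calcium signal rise, corrected for plate position, at least 3 library SD high, with starting brightness within 5 such deviations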
MrgX1 allo conf: confirmation of human MrgX1 receptor positive allosteric modulators. 1,200 tested, 13% active. shares compounds with MrgX1 PAM. MrgX1-HEK293, Fluo-4 calcium fluorescence, FDSS. activation (ratio percentage), % at 10 µM;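 active means ratio at least 3 SD above the weak peptide control, stable starting fluorescence, no direct agonism earlier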;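 further: compound followed by low BAM8-22 agonist challenge near EC20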
MrgX1 antag conf: reconfirmed antagonist of human MrgX1 receptor signaling. shares compounds with MrgX1 antagonist. MrgX1-HEK293, BAM8-22 calcium flux, Fluo-4; active compounds read low. 2,300 tested, 19% active. remaining BAM8-22 calcium response % of control (active compounds read low), % at 10 µM;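 active means remaining agonist calcium response no higher than 100% minus 3 SD of agonist-only control wells, with starting fluorescence near control levels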;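 further: agonist BAM8-22 given at a near maximal EC90 to ECmax level; peak minus minimum fluorescence divided by baseline after agonist addition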
HEK293 Ca flux: activity in parental HEK293 cells lacking MrgX1; shares compounds with MrgX1 antagonist; Fluo-4 calcium fluorescence, FDSS; fluorescence ratio F(max-min)/F0 at 10 µM; 4,000 tested, 2% active;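 active means duplicate-averaged calcium fluorescence ratio at least three times the standard deviation of buffer wells, a nonspecific response in parental cells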
HEK293 Ca counter: MrgX1 allosteric activator counter-screen hit in parental HEK293 cells. 4,000 tested, 0.4% active. fluorescence ratio F(max-min)/F0 at 10 µM. AID 624114. parental HEK293 calcium flux, Fluo-4 fluorescence ratio; active compounds read high. shares compounds with MrgX1 antagonist;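 active means calcium fluorescence ratio, averaged over duplicates, at least 3 SD of the buffer-well ratio, meaning a nonspecific response in receptor-free cells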;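 further: untransfected parental HEK293 lacking MrgX1 used as counterscreen for MrgX1 allosteric activators; fluorescence change taken during the second addition on a kinetic imager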
HEK293 Ca cntr2: MrgX1 activator counter-screen hit in parental HEK293 cells; fluorescence ratio F(max-min)/F0 at 10 µM; Fluo-4 calcium fluorescence (FDSS); active compounds read high; 4,000 tested, 8.7% active; shares compounds with MrgX1 antagonist;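 active means calcium fluorescence ratio at least three times the spread of buffer wells, meaning a non-specific response in parental cells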
Starred values were filed as active, the others as inactive; i = inactive; · = no result shown.

SMILES	RGS4 inh	MrgX1 antagonist	RGS4 act	MrgX1 ag	MrgX1 PAM	RGS4 block valid	RGS4 uninduced	M3R basal Ca ctr	HEK293 Ca flux	HEK293 Ca counter	HEK293 Ca cntr2	others
O=C1c2ccccc2S(=O)(=O)c2cc(C(=O)N(c3ccccn3)c3ccccn3)ccc21	4.9*	i	i	41*	i	14%*	34%*	135%*	i	i	126*	MrgX1 ag reconf=653%*
CC1(C)CC(=O)c2c(O)cc(OCC(=O)Nc3ccc(CCO)cc3)cc2O1	i	i	i	i	i	·	·	·	·	·	·
Cc1cccc(NC(=O)C2CCCN(S(=O)(=O)c3ccc4[nH]c(=O)ccc4c3)C2)n1 (stereo not drawn)	i	i	i	i	i	·	·	·	·	·	·
CC(C)Cc1nnc(NC(=O)CCC(=O)NCc2ccccc2Cl)s1	i	i	i	i	i	·	·	·	·	·	·
O=C(NNC(=O)c1cccc(S(=O)(=O)N2CCN(c3ccccc3)CC2)c1)c1ccc(Cl)cc1	i	i	i	i	i	·	·	·	·	·	·
O=C(CCN1CCc2ccccc2CC1)c1ccc2c(c1)OCCO2	13*	i	i	38*	i	20%*	i	26%*	i	i	i	MrgX1 ag reconf=136%*
CC(Nc1nc(N2CCNCC2)nc2ccccc12)c1ccccc1 (stereo not drawn)	i	i	i	i	i	·	·	·	·	·	·
Nc1c(C(=O)c2ccc(Cl)cc2)sc2c1c(=O)[nH]c(=O)n2-c1ccccc1	5.2*	i	i	i	i	38%*	i	26%*	·	·	·
CN(CC(=O)Nc1ccc(Cl)c(C(F)(F)F)c1)C(=O)c1ccc(N2CCOCC2)c([N+](=O)[O-])c1	5.4*	i	i	i	i	12%*	i	7.5%*	·	·	·
Cc1[nH]n(-c2ccc(Cl)cc2)c(=O)c1C(=O)c1ccccc1	i	i	i	40*	i	·	·	·	i	i	i	MrgX1 ag reconf=82%*
Cc1nc(SCC(=O)NCC2CCCO2)[nH]c(=O)c1C (stereo not drawn)	i	i	i	i	i	·	·	·	·	·	·
CC(=O)Nc1cccc(NC(=O)c2cc(-c3cccnc3)nc3ccc(Br)cc23)c1	i	i	i	i	i	·	·	·	·	·	·
CCCSc1cc(N2CCN(C)CC2)nc(-c2ccc(OC)cc2)n1	i	i	i	i	i	·	·	·	·	·	·
COc1cc(C2(c3ccc(O)c(OC)c3)C(=O)N(C)c3ccc(C)cc32)ccc1O	i	i	i	i	i	·	i	i	·	·	·
O=C(O)C(NC(=O)C1CCCN1C(=O)OCc1ccccc1)c1ccccc1 (stereo not drawn)	i	i	i	i	i	·	·	·	·	·	·
COc1ccc2c(c1)nc(N)n2Cc1ccccc1	i	i	i	49*	i	·	·	·	i	i	i	MrgX1 ag reconf=233%*
N#CCSc1nc(N)c(C#N)c(C2CCCCC2)c1C#N	5.1*	i	i	i	i	16%*	50%*	i	·	·	·
O=C(Nc1cccnc1)c1cc(-c2ccccc2)on1	i	i	i	i	i	·	·	·	·	·	·
COc1cc(CNc2ccc(N3CCCC3)cc2)cc(Cl)c1OC	i	-6.1*	i	i	i	·	33%*	i	i	i	i	MrgX1 antag conf=i
CCN(CC(=O)Nc1ccc(NC(C)=O)cc1)C(=O)c1ccc(NC2CC2)c([N+](=O)[O-])c1	i	i	i	i	i	·	·	·	·	·	·
COc1cc(N2N=C(c3ccccc3)CC2c2ccccc2)c(C=O)cc1C=O (stereo not drawn)	i	i	i	i	i	·	·	·	·	·	·
COc1cc(C2C(C#N)=C(N)Oc3cc(N(C)C)ccc32)cc2c1OCO2 (stereo not drawn)	i	i	i	94*	i	i	i	108%*	i	i	86*	MrgX1 ag reconf=273%*
CCOC(=O)c1c(C)n(C)c2ccc(OC(=O)c3ccc(N4C(=O)CCC4=O)cc3)cc12	i	i	i	i	i	·	·	·	·	·	·
COc1ccc(C2C(C#N)=C(N)Oc3cc(O)ccc32)cc1Cl (stereo not drawn)	6.8*	i	i	49*	i	20%*	43%*	40%*	i	i	i	MrgX1 ag reconf=i
O=C(CCN1CCN(c2ccccc2F)CC1)c1ccc(Br)cc1	19*	i	i	40*	i	39%*	i	8.5%*	i	i	i	MrgX1 ag reconf=i
COc1cccc(C2c3c(-c4ccccc4O)n[nH]c3C(=O)N2Cc2ccco2)c1 (stereo not drawn)	i	i	i	i	i	·	·	·	·	·	·
CCCN1C(=O)C(NC(C)=O)c2ccccc21 (stereo not drawn)	i	i	i	i	i	·	·	·	·	·	·
CCc1nnc(NS(=O)(=O)c2ccc(N=Cc3c(C)[nH]n(-c4ccc(C)c(C)c4)c3=O)cc2)s1	i	i	i	i	i	i	i	i	·	·	·
N#CC1(Nc2cccc(Br)c2)C(=O)Nc2ccccc21 (stereo not drawn)	10*	i	i	54*	i	44%*	30%*	76%*	i	i	49*	MrgX1 ag reconf=195%*
